Experimental findings from ChEMBL document CHEMBL3352424, “Synthesis, biological evaluation and 3D-QSAR study of hydrazide, semicarbazide and thiosemicarbazide derivatives of 4-(adamantan-1-yl)quinoline as anti-tuberculosis agents” (Eur J Med Chem, 2014) are described below.

Converted amounts (≈) assume the structure as drawn.

In one series the test system is L929. The experiment in a line: Cytotoxicity against mouse L929 cells assessed as reduction in cell viability up to 200 ug/ml after 5 days by MTT assay. It counts as cell-based. The conditions noted are these: l929, 120 h. The method in brief:
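MTT viability assay in mouse fibroblasts, run on compounds active against TB, with 200 µg/mL as the highest test concentration.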

Series [1] has as its system Mycobacterium tuberculosis. The experiment in a line: Antitubercular activity against Mycobacterium tuberculosis H37Rv strain at 6.25 ug/ml by microplate alamar blue assay. It counts as functional. Background: Alamar Blue is a resazurin reagent that responds to reducing activity.
Series [2] relates to Mycobacterium tuberculosis. The experiment in a line: Antitubercular activity against Mycobacterium tuberculosis H37Rv strain by BACTEC 460 radiometric assay. Type of series: functional, organism-based.
In series [3] the test system is Mycobacterium tuberculosis. The experiment in a line: Antitubercular activity against Mycobacterium tuberculosis H37Rv strain at 1.56 ug/ml by microplate alamar blue assay. It counts as functional.
Series [4] has as its system Mycobacterium tuberculosis. The experiment in a line: Antitubercular activity against Mycobacterium tuberculosis H37Rv strain. Type of series: functional.

For orientation: inhibition means the share of the control response that was lost under treatment. Read a high inhibition as strong suppression. In general, IC50 refers to the concentration at which inhibition is half-maximal. The MIC90 is an inhibitory concentration at the 90% level, which refers to growth in some studies and to a panel of isolates in others. The low end stands for greater potency, the high end for weaker potency. Take `O=C(NNC(=O)c1cccc2ccccc12)c1cc(C23CC4CC(CC(C4)C2)C3)c2ccccc2n1`: the Activity entry in the series on L929 is “Non-toxic”. The compound further returned an inhibition at 6.25 µg/mL in series [1] of 88%. Moreover, in series [2], the IC50 is 4.47 µM and the MIC90 was 6.25 µg/mL (≈ 13.1 µM).

`O=C(NNC(=O)c1cc(C23CC4CC(CC(C4)C2)C3)c2ccccc2n1)NC12CC3CC(CC(C3)C1)C2`: in the series with L929, the Activity entry is reported as “Non-toxic”. The compound also yielded an inhibition at 6.25 µg/mL in series [1] of 34%. Moreover, in series [2], the IC50 was 24.5 µM and the MIC90 came to 6.25 µg/mL (≈ 12.5 µM).

Regarding `O=C(NNC(=O)c1cc(C23CC4CC(CC(C4)C2)C3)c2ccccc2n1)c1ccc2ccccc2c1`, in the series on L929, the Activity result is listed as “Non-toxic”. The compound also showed an inhibition at 6.25 µg/mL in series [1] of 90%. In series [2], the IC50 is 4.68 µM and the MIC90 was 6.25 µg/mL (≈ 13.1 µM).

As for `O=C(NNC(=S)NCCc1ccccc1)c1cc(C23CC4CC(CC(C4)C2)C3)c2ccccc2n1`, in the series with L929, the Activity entry is listed as “Non-toxic”. In addition, in series [1], testing at 6.25 µg/mL gave an inhibition of 47%. In series [2], this compound had an IC50 of 14.5 µM and an MIC90 of 6.25 µg/mL (≈ 12.9 µM).

For the compound `O=C(NNC(=S)Nc1cc(Cl)ccc1Cl)c1cc(C23CC4CC(CC(C4)C2)C3)c2ccccc2n1`, the Activity entry in the series on L929 is given as “Non-toxic”. For the same compound, the inhibition at 6.25 µg/mL in series [1] turned out to be 43%. In series [2], this compound had an IC50 of 15.8 µM and an MIC90 of 6.25 µg/mL (≈ 11.9 µM).

As to `COc1ccc(NC(=O)NNC(=O)c2cc(C34CC5CC(CC(C5)C3)C4)c3ccccc3n2)cc1`, in the series on L929, the Activity result is on record as “Non-toxic”. In series [1], testing at 6.25 µg/mL gave an inhibition of 78%. In series [2], this compound showed an IC50 of 3.72 µM and an MIC90 of 6.25 µg/mL (≈ 13.3 µM).

Regarding `O=C(NNC(=O)c1cc(C23CC4CC(CC(C4)C2)C3)c2ccccc2n1)Nc1ccc(OC(F)(F)F)cc1`, in the series with L929, the Activity entry is recorded as “Non-toxic”. The compound further gave an inhibition at 6.25 µg/mL in series [1] of 99%. In series [2], this compound gave an IC50 of 0.427 µM and an MIC90 of 3.12 µg/mL (≈ 5.96 µM). For the same compound, in series [3], testing at 1.56 µg/mL gave an inhibition of 50%.

Turning to `O=C(NNC(=S)Nc1ccc([N+](=O)[O-])cc1)c1cc(C23CC4CC(CC(C4)C2)C3)c2ccccc2n1`, the Activity result in the series with L929 was “Non-toxic”. The same compound had an inhibition at 6.25 µg/mL in series [1] of 94%. In series [2], this compound gave an IC50 of 0.794 µM and an MIC90 of 6.25 µg/mL (≈ 12.5 µM).

In the case of `CC(C)(C)NC(=S)NNC(=O)c1cc(C23CC4CC(CC(C4)C2)C3)c2ccccc2n1`, the Activity entry in the series on L929 is reported as “Non-toxic”. For the same compound, the inhibition at 6.25 µg/mL in series [1] came out at 90%. In series [2], this compound gave an IC50 of 1.58 µM and an MIC90 of 6.25 µg/mL (≈ 14.3 µM).

In the case of `CCCCCCCCCCC(=O)NNC(=O)c1cc(C23CC4CC(CC(C4)C2)C3)c2ccccc2n1`, the Activity result in the series with L929 is “Non-toxic”. The same compound yielded an inhibition at 6.25 µg/mL in series [1] of 32%. In series [2], this compound showed an IC50 of 26.9 µM and an MIC90 of 6.25 µg/mL (≈ 12.8 µM).

Regarding `COc1cc(NC(=S)NNC(=O)c2cc(C34CC5CC(CC(C5)C3)C4)c3ccccc3n2)cc(OC)c1OC`, the Activity entry in the series with L929 is recorded as “Non-toxic”. The same compound showed an inhibition at 6.25 µg/mL in series [1] of 46%. In series [2], this compound showed an IC50 of 14.5 µM and an MIC90 of 6.25 µg/mL (≈ 11.4 µM).

Consider `O=C(NNC(=O)c1ccco1)c1cc(C23CC4CC(CC(C4)C2)C3)c2ccccc2n1`, for which, in the series on L929, the Activity entry is “Non-toxic”. Moreover, the inhibition at 6.25 µg/mL in series [1] amounted to 0%. The compound also showed an MIC90 in series [2] of 6.25 µg/mL (≈ 15 µM).

As for `O=C(NNC(=S)Nc1cccc2ccccc12)c1cc(C23CC4CC(CC(C4)C2)C3)c2ccccc2n1`, the Activity entry in the series with L929 is listed as “Non-toxic”. For the same compound, at 6.25 µg/mL the inhibition in series [1] was 44%. Moreover, in series [2], the midpoint of inhibition, the IC50, lay at 15.8 µM and the MIC90 came to 6.25 µg/mL (≈ 12.3 µM).

For `CCc1cccc(CC)c1NC(=O)NNC(=O)c1cc(C23CC4CC(CC(C4)C2)C3)c2ccccc2n1`, in the series with L929, the Activity entry is listed as “Non-toxic”. Also, the inhibition at 6.25 µg/mL in series [1] was 27%. In series [2], this compound showed an IC50 of 33.9 µM and an MIC90 of 6.25 µg/mL (≈ 12.6 µM).

Take `O=C(NNC(=O)c1cc(C23CC4CC(CC(C4)C2)C3)c2ccccc2n1)NC1CCCCCCCCCCC1`: the Activity result in the series with L929 is reported as “Non-toxic”. Besides, the inhibition at 6.25 µg/mL in series [1] worked out at 87%. In series [2], the IC50 was 1.78 µM and the MIC90 amounted to 6.25 µg/mL (≈ 11.8 µM).

As a reminder, the MIC99 is the lowest concentration that inhibits either 99% of growth or 99% of the strains tested, depending on the study. The low end stands for greater potency, the high end for weaker potency. Regarding `NNC(=O)c1cc(C23CC4CC(CC(C4)C2)C3)c2ccccc2n1`, in the series with L929, the Activity result is “Non-toxic”. Further, the MIC99 in series [4] was determined as 3.12 µg/mL (≈ 9.72 µM).

`Cc1ccc(NC(=S)NNC(=O)c2cc(C34CC5CC(CC(C5)C3)C4)c3ccccc3n2)cc1`: in the series on L929, the Activity result was “Non-toxic”. In addition, the inhibition at 6.25 µg/mL in series [1] was 23%. In series [2], this compound had an IC50 of 45.7 µM and an MIC90 of 6.25 µg/mL (≈ 13.3 µM).

Consider `CCCCOc1ccc(NC(=O)NNC(=O)c2cc(C34CC5CC(CC(C5)C3)C4)c3ccccc3n2)cc1`, for which the Activity result in the series with L929 is reported as “Non-toxic”. Moreover, the inhibition at 6.25 µg/mL in series [1] was determined as 61%. Further, in series [2], the IC50 is 7.76 µM and the MIC90 was 6.25 µg/mL (≈ 12.2 µM).

As for `O=C(NNC(=O)c1c(F)c(F)c(F)c(F)c1F)c1cc(C23CC4CC(CC(C4)C2)C3)c2ccccc2n1`, the Activity entry with L929 is “Non-toxic”. In series [1], this compound came in with an inhibition at 6.25 µg/mL of 88%. In series [2], this compound gave an IC50 of 1.66 µM and an MIC90 of 6.25 µg/mL (≈ 12.1 µM).

Consider `O=C(NNC(=O)c1cc(C23CC4CC(CC(C4)C2)C3)c2ccccc2n1)Nc1ccc(F)cc1`, for which, in the series on L929, the Activity entry is “Non-toxic”. The inhibition at 6.25 µg/mL in series [1] worked out at 68%. In series [2], this compound had an IC50 of 6.46 µM and an MIC90 of 6.25 µg/mL (≈ 13.6 µM).

For the compound `C=CCNC(=S)NNC(=O)c1cc(C23CC4CC(CC(C4)C2)C3)c2ccccc2n1`, the Activity entry with L929 is given as “Non-toxic”. Moreover, in series [1], the inhibition at 6.25 µg/mL stood at 77%. Besides, in series [2], the IC50 was 4.07 µM and the MIC90 was 6.25 µg/mL (≈ 14.9 µM).

With `O=C(NNC(=S)Nc1ccccc1)c1cc(C23CC4CC(CC(C4)C2)C3)c2ccccc2n1`, in the series with L929, the Activity result is on record as “Non-toxic”. This compound registered an inhibition at 6.25 µg/mL in series [1] of 12%. In series [2], this compound had an IC50 of 100 µM and an MIC90 of 6.25 µg/mL (≈ 13.7 µM).
